Read-outs that look alike come from different tables or passages of the source.
Legend:
[1] = test system: MOLT-3 lymphoblastic leukemia cell line; experiment: Cytotoxic assay; type: cell-based, human; settings: for IC50: Homo sapiens
How it was run: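 MOLT-3 leukemia cells (passage 15–25) grown in RPMI-1640 with 2 mM L-glutamine, penicillin-streptomycin, sodium pyruvate, glucose, 10 % FBS. Seeding was at 5 × 10³ – 2 × 10⁴ cells/well, 24 h at 37C, 5 % CO₂. Serial dilutions of test compound in DMSO then given for 48 h. XTT read-out at 550 nm. Normal-cell comparator: MRC-5 in DMEM, MTT read-out. IC50 is the concentration for 50 % growth inhibition.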

[2] = Cytotoxicity against normal cell line; type: cell-based; settings: human, MRC-5 normal fetal lung fibroblast cells
[3] = test system: 4 cancer cell lines (HepG2, HuCCA-1, A549, MOLT-3); experiment: Cytotoxic assay, range over the four cancer cell lines; type: cell-based; settings: Homo sapiens, read-out: IC50, range over the tested cancer cell lines
How it was run: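 Human HepG2 (DMEM), HuCCA-1 and A549 (Ham's F12), and MOLT-3 (RPMI-1640) were all in 10 % FBS. MRC-5 normal fibroblasts were in DMEM. Seeding was at 5 × 10³ – 2 × 10⁴ cells/well for 24 h at 37C. Serial dilutions of test compound (DMSO solvent) were given for 48 h. Adherent lines were read by MTT and MOLT-3 by XTT, absorbance 550 nm. IC50 is the concentration for 50 % growth inhibition.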

[4] = test system: HuCCA-1 cholangiocarcinoma cancer cell line; experiment: Cytotoxic assay; type: cell-based, human; settings: IC50 for normal cell (MRC-5) / IC50 for cancer cell
How it was run: (§1)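 A549 (passage 20–26) and HuCCA-1 (passage 115–121) kept in Ham's F12 with 2 mM L-glutamine, 100 U/mL penicillin-streptomycin, 10 % FBS; MRC-5 fibroblasts (passage 19–23) in DMEM, 10 % FBS. Cells seeded at 5 × 10³ – 2 × 10⁴/well in RPMI-1640 + 10 % FBS, 24 h at 37C, 5 % CO₂. DMSO-dissolved test compound added as serial dilutions, 48 h. MTT, absorbance 550 nm; IC50 = 50 % growth inhibition.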

[5] = test system: A549 lung carcinoma cell line; experiment: Cytotoxic assay; type: cell-based, human
How it was run: as §1

[6] = test system: HepG2 hepatocellular carcinoma cell line; experiment: Cytotoxic assay; type: cell-based, human
[7] = IC50 for normal cell (MRC-5) / IC50 for cancer cell

Compound | IC50 ([1]; MOLT-3, 48 h, read-out: IC50 MOLT-3) | Selectivity index (SI) MOLT-3 [1, 7] | IC50 at 48 h [2] | IC50 ([1]; MOLT-3, read-out: Experimental pIC50 MOLT-3 (converted)) | IC50 [3] | Selectivity index (SI) HuCCA-1 [4] | IC50 ([5]; Homo sapiens, A549, 48 h, read-out: IC50 A549) | Selectivity index (SI) A549 [5, 7] | IC50 ([6]; Homo sapiens, HepG2, 48 h, read-out: IC50 HepG2, MTT, 48 h) | Selectivity index (SI) HepG2 [6, 7]
COc1cc([C@@H]2c3cc4c(cc3[C@@H](O[C@@H]3O[C@@H]5CO[C@@H](C)O[C@H]5[C@H](O)[C@H]3O)[C@H]3COC(=O)[C@H]23)OCO4)cc(OC)c1O [Etoposide, etoposide] | 60 nM | 218.85 | 13400 nM |  |  |  |  |  |  | 
CC1=CC(=O)c2c(O)cccc2C1=O [Compound 10, plumbagin] |  |  |  | 1380 nM | 1380 to 13600 nM |  |  |  |  | 
COc1cccc2c1C(=O)c1c(O)c3c(c(O)c1C2=O)C[C@@](O)(C(=O)CO)C[C@@H]3O[C@H]1C[C@H](N)[C@H](O)[C@H](C)O1 [Doxorubicin, doxorubicin] |  |  | 930 nM |  |  | 1.08 | 310 nM | 3.02 | 460 nM | 2.02

From publication PMC12345971 (Computational and Structural Biotechnology Journal, 2025)
